Among the data in ChEMBL document CHEMBL1126030, “Synthesis and antiviral activity of a series of HIV-1 protease inhibitors with functionality tethered to the P1 or P1' phenyl substituents: X-ray crystal structure assisted design” (J Med Chem, 1992) are IC50, I/C and CIC values, retold here.

Assay [1] addresses T1, Human immunodeficiency virus type 1 protease (Human immunodeficiency virus 1, UniProt Q72874). In words: (§1) In vitro enzyme inhibitory activity against HIV-1 protease.
The target in assay [2] is Human immunodeficiency virus type 1 protease (Human immunodeficiency virus 1) (UniProt Q72874). Description: Ratio of inhibitory activity on HIV-1 protease (IC50) to antiviral activity against HIV-1 in human H9 T-lymphoid cell-ELISA assay(CIC). Type of assay: functional, cell-based. In a few lines: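 Ratio of enzyme IC50 against HIV-1 protease to CIC. CIC is the minimum cell culture inhibitory concentration that prevents spread of HIV-1 infection in human H9 T-lymphoid cells, read out by p24 ELISA.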

Assay [3] deals with H9. Description: In vitro anti viral activity against HIV-1 in human H9 T-lymphoid cell culture by fixed cell immunofluorescence assay. Format: functional. Summed up: (§2)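 Read-out is the minimum cell culture inhibitory concentration (CIC), the lowest concentration that fully prevents spread of viral infection in the human cell culture. Spread is scored by fixed-cell immunofluorescence or by p24 ELISA.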

Assay [4] concerns H9. Description: In vitro anti viral activity against HIV-1 in human H9 T-lymphoid cell culture by p-24-ELISA assay. Format: functional. Summed up: as §2
(In general: An ELISA detects its analyte on a solid surface through an enzyme-linked reagent.)

For assay [5], the system named is H9. In words: In vitro anti viral activity against HIV-1(IIIb) in H9 T-lymphoid cell culture by fixed cell immunofluorescence assay. Format: functional, Homo sapiens. Summed up: as §2
Assay [6] concerns H9. In words: In vitro anti viral activity against HIV-1(IIIb) in H9 T-lymphoid cell culture by p-24 ELISA assay. Format: functional, Homo sapiens. In a few lines: as §2
Assay [7] relates to H9. In words: In vitro anti viral activity against SIV-mac251 in H9 T-lymphoid cell culture by fixed cell immunofluorescence assay. Type of assay: functional, Homo sapiens. Summed up:
as §2

The test system of assay [8] is H9. Description: In vitro anti viral activity against SIV(mne) in H9 T-lymphoid cell culture by fixed cell immunofluorescence assay. Type of assay: functional, Homo sapiens. In a few lines:
as §2

Assay [9] relates to MT4. In words: In vitro anti viral activity against HIV-1(RUTZ) in MT-4 T-lymphoid cell culture by fixed cell immunofluorescence assay. Format: functional, Homo sapiens. In a few lines:
as §2

The test system of assay [10] is MT4. In words: In vitro anti viral activity against HIV-1(WMJ-2) in MT-4 T-lymphoid cell culture by fixed cell immunofluorescence assay. Format: functional, Homo sapiens. Summed up: as §2
Assay [11] has as its system MT4. Description: In vitro anti viral activity against HIV-1(IIIb) MT-4 T-lymphoid cell culture by fixed cell immunofluorescence assay. Type of assay: functional, Homo sapiens. Summed up: as §2
Assay [12] deals with MT4. Description: In vitro anti viral activity against HIV-1(IIIb) MT-4 T-lymphoid cell culture by p-24-ELISA assay. Format: functional, Homo sapiens. In a few lines: as §2
The subject of assay [13] is MT4. In words: In vitro anti viral activity against HIV-1(MN) in MT-4 T-lymphoid cell culture by fixed cell immunofluorescence assay. Type of assay: functional, Homo sapiens. In a few lines:
as §2

For assay [14], the system named is MT4. Description: In vitro anti viral activity against HIV-1(RF) in MT-4 T-lymphoid cell culture by fixed cell immunofluorescence assay. Type of assay: functional, Homo sapiens. In a few lines:
as §2

Assay [15] addresses T1, Human immunodeficiency virus type 1 protease. Described as §1. Type of assay: functional.
For assay [16], the species on record is Homo sapiens. Description: In vitro anti viral activity against HIV-1(IIIb) in peripheral blood lymphocytes by fixed cell immunofluorescence assay. Format: functional. In a few lines:
as §2

The species entered for assay [17] is Homo sapiens. In words: In vitro anti viral activity against HIV-1(IIIb) in peripheral blood lymphocytes by p-24-ELISA assay. Type of assay: functional. In a few lines: as §2
The species entered for assay [18] is Homo sapiens. In words: In vitro anti viral activity against HIV-1(SF162) in monocytes/macrophages by fixed cell immunofluorescence assay. Type of assay: functional. Summed up: as §2
The subject of assay [19] is MT4. In words: In vitro anti viral activity against HIV-1(IIIB) in MT-4 T-lymphoid cell culture by p-24-ELISA assay. Format: functional, Homo sapiens. Summed up: as §2

Some results are limits rather than exact numbers.

On to `CC(C)(C)OC(=O)N[C@@H](Cc1ccccc1)[C@@H](O)C[C@@H](Cc1ccccc1)C(=O)N[C@H]1c2ccccc2C[C@H]1O`, for which the IC50 (in general, the point on the concentration scale where inhibition reaches its midpoint) in assay [1] came out at 0.35 nM. In addition, in [2], the I/C amounted to 0.0009. Moreover, the CIC in the assay with H9 [3] stood at 400 nM.
In assay [1], `CN1CCN(CCOc2ccc(C[C@H](C[C@H](O)[C@H](Cc3ccccc3)NC(=O)OC(C)(C)C)C(=O)NC3c4ccccc4C[C@H]3O)cc2)CC1` (some centres undefined) had an IC50 of 0.2 nM. The CIC in the assay on H9 [4] was determined as 100 nM. Further, in assay [2], the I/C amounted to 0.002.
`CC(C)(C)OC(=O)N[C@@H](Cc1ccccc1)[C@@H](O)C[C@@H](Cc1ccc(OCCN2CCSCC2)cc1)C(=O)NC1c2ccccc2C[C@H]1O` (some centres undefined) showed an IC50 in assay [1] of 0.47 nM. Moreover, the I/C in assay [2] came to 0.0094. In the assay with H9 [3], the CIC is reported as 50 nM.
In the case of `CC(C)(C)OC(=O)N[C@@H](Cc1ccccc1)[C@@H](O)C[C@@H](Cc1ccc(OCCN2CCOCC2)cc1)C(=O)N[C@H]1c2ccccc2C[C@H]1O`, the CIC is reported as 12 nM in the assay on H9 [5]; 25 nM with H9 [6]; 800 nM in the assay on H9 [7]; 200 nM with H9 [8]; 12 nM in the assay with MT4 [9]; 12 nM in the assay on MT4 [10]. Moreover, the CIC with MT4 [11] came out at 25 nM; with MT4 [12] it was 50 nM; with MT4 [13], 25 nM; in the assay with MT4 [14], 50 nM; in the assay listed under Homo sapiens [16] it was 0.78 nM; in the assay filed under Homo sapiens [17] it was 25 nM. Moreover, the values for the CIC in the assay on H9 [4], in the assay listed under Homo sapiens [18] and with H9 [3] were 50 nM, 50 nM and 12 nM, respectively. Moreover, the IC50 in assay [15] came out at 0.45 nM. Moreover, in assay [2], the I/C was determined as 0.038.
With `CC(C)(C)OC(=O)N[C@@H](Cc1ccccc1)[C@@H](O)C[C@@H](Cc1ccc(OCC(=O)N2CCOCC2)cc1)C(=O)NC1c2ccccc2C[C@H]1O` (some centres undefined), it took 0.2 nM to reach half-maximal inhibition in [1] (IC50). This compound displayed a CIC with H9 [4] of 50 nM. Also, the I/C in assay [2] is 0.004.
In turn, `CC(C)(C)OC(=O)N[C@@H](Cc1ccc(OCCN2CCOCC2)cc1)[C@@H](O)C[C@@H](Cc1ccc(OCCN2CCOCC2)cc1)C(=O)NC1c2ccccc2C[C@H]1O` (some centres undefined) gave an IC50 in [1] of 1.9 nM. For the same compound, in [2], the I/C is 0.019. For the same compound, in the assay with H9 [3], the CIC is 100 nM.
The compound `CC(C)(C)OC(=O)N[C@@H](Cc1ccc(O)cc1)[C@@H](O)C[C@@H](Cc1ccc(O)cc1)C(=O)NC1c2ccccc2C[C@H]1O` (some centres undefined) had an IC50 in [1] of 0.15 nM. Further, the I/C in assay [2] was 0.0002. In the assay with H9 [3], this compound yielded a CIC of 780 nM.
In assay [1], `CC(C)(C)OC(=O)N[C@@H](Cc1ccccc1)[C@@H](O)C[C@@H](Cc1ccc(OCCN2CCCCC2)cc1)C(=O)NC1c2ccccc2C[C@H]1O` (some centres undefined) gave an IC50 of 1.6 nM. In addition, in assay [2], the I/C stood at 0.004. Moreover, the CIC in the assay with H9 [3] is 400 nM.
In the case of `Cc1cn([C@H]2C[C@H](N=[N+]=[N-])[C@@H](CO)O2)c(=O)[nH]c1=O` [ZIDOVUDINE], the CIC with MT4 [19] was found to be 25 nM.
In turn, `CC(C)(C)OC(=O)N[C@@H](Cc1ccccc1)[C@@H](O)C[C@@H](Cc1ccc(OCCN2CCCC2)cc1)C(=O)NC1c2ccccc2C[C@H]1O` (some centres undefined) registered an IC50 in [1] of 1.8 nM.
In assay [1], `COCCN(CCOC)CCOc1ccc(C[C@H](C[C@H](O)[C@H](Cc2ccccc2)NC(=O)OC(C)(C)C)C(=O)NC2c3ccccc3C[C@H]2O)cc1` (some centres undefined) came in with an IC50 of 0.9 nM. In assay [2], the I/C worked out at 0.018. The CIC with H9 [3] came to 50 nM.
Turning to `CC(C)(C)OC(=O)N[C@@H](Cc1ccc(O)cc1)[C@@H](O)C[C@@H](Cc1ccccc1)C(=O)NC1c2ccccc2C[C@H]1O` (some centres undefined), the IC50 in [1] came to 0.35 nM. Besides, the figures for the CIC in the assay with H9 [4] and with H9 [3] were 25 nM and 50 nM, respectively. Further, in assay [2], the I/C amounted to 0.007.
Compound `CC(C)(C)OC(=O)N[C@@H](Cc1ccccc1)[C@@H](O)CC(Cc1ccc(OCC(=O)O)cc1)C(=O)NC1c2ccccc2C[C@H]1O` (some centres undefined) registered a 50% inhibitory concentration (IC50) in assay [1] of 0.04 nM. The compound further returned a CIC with H9 [4] greater than 400 nM. In addition, the I/C in assay [2] was less than 0.0001.
`CN(C)CCOc1ccc(C[C@H](C[C@H](O)[C@H](Cc2ccccc2)NC(=O)OC(C)(C)C)C(=O)NC2c3ccccc3C[C@H]2O)cc1` (some centres undefined): the IC50 in assay [1] was 1 nM. For the same compound, in assay [2], the I/C was 0.0025. Further, in the assay on H9 [3], the CIC is reported as 400 nM.
As to `CC(C)(C)OC(=O)N[C@@H](Cc1ccccc1)[C@@H](O)C[C@@H](Cc1ccc(OCc2ccccc2)cc1)C(=O)NC1c2ccccc2C[C@H]1O` (some centres undefined), half-maximal inhibition in [1] (IC50) was put at 0.18 nM. In the assay with H9 [4], this compound registered a CIC of 50 nM. Besides, the I/C in assay [2] stood at 0.0036.
Regarding `CC(C)(C)OC(=O)N[C@@H](Cc1ccccc1)[C@@H](O)C[C@@H](Cc1ccc(OCCN2CCS(=O)(=O)CC2)cc1)C(=O)NC1c2ccccc2C[C@H]1O` (some centres undefined), the midpoint of inhibition in [1], the IC50, lay at 0.08 nM. The same compound showed a CIC with H9 [4] of 100 nM. Moreover, the I/C in assay [2] is 0.0008.
Taken in the same sequence, the figures for `CC(C)(C)OC(=O)N[C@@H](Cc1ccccc1)[C@@H](O)C[C@@H](Cc1ccc(OCC[N+]2([O-])CCOCC2)cc1)C(=O)NC1c2ccccc2C[C@H]1O` (some centres undefined) were 0.2 nM, 100 nM and 0.002.
Regarding `CC(C)(C)OC(=O)N[C@@H](Cc1ccc(OCCN2CCOCC2)cc1)[C@@H](O)C[C@@H](Cc1ccccc1)C(=O)NC1c2ccccc2C[C@H]1O` (some centres undefined), inhibition in [1] was half-maximal at 0.55 nM (IC50). For the same compound, the I/C in assay [2] was determined as 0.011. In addition, in the assay with H9 [3], the CIC was 50 nM.
`CC(C)(C)OC(=O)N[C@@H](Cc1ccccc1)[C@@H](O)C[C@@H](Cc1ccc(OCCCN2CCOCC2)cc1)C(=O)NC1c2ccccc2C[C@H]1O` (some centres undefined) had an IC50 in [1] of 2 nM. Also, the I/C in assay [2] was 0.01. In the assay on H9 [3], the CIC came out at 200 nM.
Compound `CC(C)(C)OC(=O)N[C@@H](Cc1ccccc1)[C@@H](O)C[C@@H](Cc1ccc(OCCO)cc1)C(=O)NC1c2ccccc2C[C@H]1O` (some centres undefined) gave an IC50 in assay [1] of 0.09 nM. Also, the CIC in the assay on H9 [4] was determined as 50 nM. The I/C in assay [2] turned out to be 0.0018.
In the case of `NC1N=CNc2c1ncn2[C@H]1CC[C@@H](CO)O1` (some centres undefined), the CIC in the assay with H9 [3] is given as 25000 nM.
The compound `CC(C)(C)OC(=O)N[C@@H](Cc1ccccc1)[C@@H](O)C[C@@H](Cc1ccc(O)cc1)C(=O)N[C@H]1c2ccccc2C[C@H]1O` gave an IC50 in [1] of 0.16 nM. Also, the CIC in the assay on H9 [4] worked out at 50 nM; with H9 [3], 25 nM. Also, the I/C in assay [2] turned out to be 0.0032.
Take `CC(C)(C)OC(=O)N[C@@H](Cc1ccccc1)[C@@H](O)C[C@@H](Cc1ccc(OCCN2CC[S+]([O-])CC2)cc1)C(=O)NC1c2ccccc2C[C@H]1O` (some centres undefined): in [1], the IC50 was 0.07 nM. In assay [2], the I/C worked out at 0.00035. Also, the CIC in the assay on H9 [3] came to 200 nM.
